# Assays:
# [1] = system: P388; assay: Cytotoxic activity against murine P388 leukemia cells; type: functional, cell-based; conditions: Mus musculus
# [2] = Solubility at pH 7.2; type: physicochemical; conditions: buffer
# Method in brief: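 Water solubility measured in pH 7.2 phosphate buffer, reported in mg/mL.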
# [3] = system: Mus musculus; assay: Ratio of median survival time of treated mice (T) to that of median survival time of controls (C) in mice infected with p388 cells (in vivo) at a dose of 0.78 mg/kg; type: functional
# Method in brief: (§1)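 BDF1 mice implanted ip with 0.1 mL diluted ascites fluid carrying 10⁶ P388 leukemia cells. Dosing ip on days 1 and 5 after implantation. Test compounds were suspended in 0.4% CMC, and reference drugs were dissolved and diluted in distilled water. Seven mice per group. T/C (%) = median survival time of treated group / median survival time of control group × 100.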
# [4] = system: Mus musculus; assay: Ratio of median survival time of treated mice (T) to that of median survival time of controls (C) in mice infected with p388 cells (in vivo) at a dose of 25 mg/kg; type: functional; method in brief: as §1
# [5] = system: Mus musculus; assay: Ratio of median survival time of treated mice (T) to that of median survival time of controls (C) in mice infected with p388 cells (in vivo) at a dose of 12.5 mg/kg; type: functional; method in brief: as §1
# [6] = system: Mus musculus; assay: Ratio of median survival time of treated mice (T) to that of median survival time of controls (C) in mice infected with p388 cells (in vivo) at a dose of 6.25 mg/kg; type: functional; method in brief: as §1
# [7] = system: Mus musculus; assay: Ratio of median survival time of treated mice (T) to that of median survival time of controls (C) in mice infected with p388 cells (in vivo) at a dose of 3.13 mg/kg; type: functional; method in brief: as §1
# [8] = system: Mus musculus; assay: Ratio of median survival time of treated mice (T) to that of median survival time of controls (C) in mice infected with p388 cells (in vivo) at a dose of 1.56 mg/kg; type: functional; method in brief: as §1
# [9] = system: Mus musculus; assay: Ratio of median survival time of treated mice (T) to that of median survival time of controls (C) in mice infected with p388 cells (in vivo) at a dose of 50 mg/kg; type: functional; method in brief: as §1
# [10] = system: SCaBER; assay: Cytotoxic activity against human tumor SCaBER bladder cells; type: functional, cell-based
# Method in brief: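 SCaBER cells maintained in EMEM with 10% FBS and nonessential amino acids. Seeded at (1-2) × 10⁴ cells/mL, 24 h preincubation, then 72 h compound exposure at various concentrations at 37 °C in 5% CO₂. MTT (5 mg/mL) for 4 h, then DMSO, read at 570/690 nm. IC50 is 50% absorbance drop vs control. At least two independent experiments averaged.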
# [11] = system: HL-60; assay: Cytotoxic activity against human tumor HL-60 leukemia cells; type: functional, cell-based
# Method in brief: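 HL-60 cells grown in RPMI 1640 with 20% FBS. Seeded at (1-2) × 10⁴ cells/mL, preincubated 24 h, then exposed to a range of compound concentrations for 72 h at 37 °C in 5% CO₂. Read by MTT (5 mg/mL solution, 4 h), formazan dissolved in DMSO, absorbance 570 nm/690 nm. IC50 is the concentration giving 50% absorbance reduction vs control. Mean of at least two independent experiments.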
# [12] = system: Hs746T; assay: Cytotoxic activity against human tumor Hs 746.T stomach cells; type: functional, cell-based
# Method in brief: (§2)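 Hs746T and PANC-1 cells kept in Dulbecco's modified Eagle's medium with 10% FBS. Seeded at (1-2) × 10⁴ cells/mL, 24 h preincubation, then graded compound concentrations for 72 h at 37 °C in 5% CO₂. MTT (5 mg/mL solution) added for 4 h, formazan taken up in DMSO, read at 570/690 nm. IC50 is 50% absorbance reduction relative to control. At least two independent experiments averaged.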
# [13] = system: PANC-1; assay: Cytotoxic activity against human tumor PANC-1 pancreas cells; type: functional, cell-based; method in brief: as §2
# [14] = system: SBC-3; assay: Cytotoxic activity against human tumor SBC-3 lung cells; type: functional, cell-based
# Method in brief: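 SBC-3 cells cultured in RPMI 1640 plus 10% FBS. Plated at (1-2) × 10⁴ cells/mL, preincubated 24 h, then compound at various concentrations for 72 h at 37 °C in 5% CO₂. MTT solution (5 mg/mL) for 4 h, DMSO solubilization, absorbance 570 nm with 690 nm reference. IC50 is the dose halving absorbance vs control. Mean of at least two independent runs.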
# [15] = system: SK-OV-3; assay: Cytotoxic activity against human tumor SK-OV-3 ovary cells; type: functional, cell-based; conditions: SK-OV-3, Female gonad
# Method in brief: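 SKOV3 cells grown in RPMI 1640 with 10% heat-inactivated FBS. Cells at (1-2) × 10⁴ cells/mL, preincubated 24 h, treated with graded concentrations for 72 h at 37 °C in 5% CO₂. MTT readout (5 mg/mL, 4 h), formazan in DMSO, absorbance 570 nm/690 nm. IC50 is the concentration for 50% absorbance reduction vs control. Mean of at least two independent experiments.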
compound,measurement,setting,value
Cl.Nc1cc2c(=O)c(C(=O)O)cn(-c3nccs3)c2nc1N1CCC(N)C1 (stereo not given),IC50,[1],1.01 µg/mL
CN[C@@H]1CN(c2ccc3c(=O)c(C(=O)O)cn(-c4nccs4)c3n2)C[C@H]1OC.Cl,solubility,[2],19800 µg/mL
same,T/C,[3],125%
same,T/C,[4],300%
same,T/C,[5],238%
same,IC50,[1],0.021 µg/mL
same,T/C,[6],188%
same,T/C,[7],163%
same,T/C,[8],125%
CN[C@H]1CN(c2ccc3c(=O)c(C(=O)O)cn(-c4nccs4)c3n2)C[C@@H]1SC.Cl,IC50,[1],0.02 µg/mL
Cl.NC1CCN(c2ccc3c(=O)c(C(=O)O)cn(-c4nccs4)c3n2)C1 (stereo not given),solubility,[2],6.9 µg/mL
same,T/C,[9],125%
same,T/C,[5],275%
same,IC50,[1],0.01 µg/mL
same,T/C,[7],188%
Cl.NC1CCN(c2cc(Cl)c3c(=O)c(C(=O)O)cn(-c4nccs4)c3n2)C1 (stereo not given),IC50,[1],0.049 µg/mL
CO[C@H]1CN(c2ccc3c(=O)c(C(=O)O)cn(-c4nccs4)c3n2)C[C@@H]1N.Cl,solubility,[2],47 µg/mL
same,T/C,[9],338%
same,T/C,[5],238%
same,IC50,[1],0.018 µg/mL
same,T/C,[7],163%
O=C(O)c1cn(-c2nccs2)c2nc(-c3cc[nH]n3)ccc2c1=O,IC50,[1],4.34 µg/mL
CN[C@H]1CN(c2ccc3c(=O)c(C(=O)O)cn(-c4nccs4)c3n2)C[C@H]1OC.Cl,IC50,[1],0.02 µg/mL
C[C@@H]1CN(c2ccc3c(=O)c(C(=O)O)cn(-c4nccs4)c3n2)C[C@H](C)N1.Cl,IC50,[1],0.081 µg/mL
CNC1CCCN(c2ccc3c(=O)c(C(=O)O)cn(-c4nccs4)c3n2)C1.Cl (stereo not given),IC50,[1],0.52 µg/mL
C=Cc1ccc2c(=O)c(C(=O)O)cn(-c3nccs3)c2n1,IC50,[1],> 1 µg/mL
CN[C@H]1CN(c2ccc3c(=O)c(C(=O)O)cn(-c4nccs4)c3n2)C[C@@H]1OC.Cl [listing 1 of 2 here],solubility,[2],23700 µg/mL
same,T/C,[3],150%
same,T/C,[4],>375%
same,T/C,[5],>375%
same,IC50,[1],0.0075 µg/mL
same,T/C,[6],275%
same,T/C,[7],225%
same,T/C,[8],188%
Cl.Nc1cc(N2CCC(N)C2)nc2c1c(=O)c(C(=O)O)cn2-c1nccs1 (stereo not given),IC50,[1],0.0081 µg/mL
Cl.NC1CCN(c2nc3c(cc2[N+](=O)[O-])c(=O)c(C(=O)O)cn3-c2nccs2)C1 (stereo not given),IC50,[1],2.29 µg/mL
COc1ccccc1N1CCN(c2ccc3c(=O)c(C(=O)O)cn(-c4nccs4)c3n2)CC1.Cl,IC50,[1],> 1 µg/mL
Cl.NC1CCN(c2cc(C(F)(F)F)c3c(=O)c(C(=O)O)cn(-c4nccs4)c3n2)C1 (stereo not given),IC50,[1],0.098 µg/mL
C#Cc1ccc2c(=O)c(C(=O)O)cn(-c3nccs3)c2n1,IC50,[1],2.3 µg/mL
C[C@H]1CN(c2ccc3c(=O)c(C(=O)O)cn(-c4nccs4)c3n2)C[C@@H]1N.Cl,solubility,[2],17 µg/mL
same,T/C,[9],288%
same,T/C,[5],200%
same,IC50,[1],0.0096 µg/mL
same,T/C,[7],175%
Cl.NC1CCN(c2nc3c(cc2O)c(=O)c(C(=O)O)cn3-c2nccs2)C1 (stereo not given),IC50,[1],4.31 µg/mL
Cl.O=C(O)c1cn(-c2nccs2)c2nc(N3C[C@@H]4CCCN[C@@H]4C3)ccc2c1=O,IC50,[1],0.017 µg/mL
Cl.O=C(O)c1cn(-c2nccs2)c2nc(N3CCc4ccccc4C3)ccc2c1=O,IC50,[1],> 10 µg/mL
COc1cc([C@@H]2c3cc4c(cc3[C@@H](O[C@@H]3O[C@@H]5CO[C@@H](C)O[C@H]5[C@H](O)[C@H]3O)[C@H]3COC(=O)[C@H]23)OCO4)cc(OC)c1O [ETOPOSIDE],IC50,[10],0.276 µg/mL
same,T/C,[9],>375%
same,IC50,[11],0.15 µg/mL
same,T/C,[3],138%
same,T/C,[4],>375%
same,T/C,[5],250%
same,IC50,[12],3.29 µg/mL
same,IC50,[13],1.6 µg/mL
same,IC50,[14],0.0676 µg/mL
same,IC50,[15],1.06 µg/mL
same,T/C,[6],200%
same,T/C,[7],175%
same,T/C,[8],150%
CN[C@@H]1CN(c2ccc3c(=O)c(C(=O)O)cn(-c4nccs4)c3n2)[C@H]1C.Cl,IC50,[1],0.041 µg/mL
Cc1cc(-c2ccc3c(=O)c(C(=O)O)cn(-c4nccs4)c3n2)cc(C)n1,IC50,[1],7.37 µg/mL
Cl.N[C@H]1CN(c2ccc3c(=O)c(C(=O)O)cn(-c4nccs4)c3n2)C[C@@H]1CCl,IC50,[1],0.024 µg/mL
CCN[C@H]1CN(c2ccc3c(=O)c(C(=O)O)cn(-c4nccs4)c3n2)C[C@@H]1OC.Cl,IC50,[1],0.025 µg/mL
CISPLATIN,T/C,[3],154%
same,T/C,[6],290%
same,T/C,[7],239%
same,T/C,[8],186%
CN[C@H]1CN(c2ccc3c(=O)c(C(=O)O)cn(-c4nccs4)c3n2)C[C@@H]1OC [VOSAROXIN],IC50,[10],0.121 µg/mL
same,IC50,[11],0.0498 µg/mL
same,IC50,[12],0.194 µg/mL
same,IC50,[13],0.388 µg/mL
same,IC50,[14],0.0319 µg/mL
same,IC50,[15],0.266 µg/mL
Cl.O=C(O)c1cn(-c2nccs2)c2nc(N3CCCC3)ccc2c1=O,IC50,[1],0.066 µg/mL
C[C@H]1CN(c2ccc3c(=O)c(C(=O)O)cn(-c4nccs4)c3n2)C[C@]1(C)N.Cl,IC50,[1],0.02 µg/mL
Cl.NC1CCN(c2nc3c(cc2Cl)c(=O)c(C(=O)O)cn3-c2nccs2)C1 (stereo not given),IC50,[1],0.227 µg/mL
C[C@H]1[C@H](N)CCN1c1ccc2c(=O)c(C(=O)O)cn(-c3nccs3)c2n1.Cl,IC50,[1],0.094 µg/mL
Cl.O=C(O)c1cn(-c2nccs2)c2nc(N3CCNCC3)ccc2c1=O,IC50,[1],0.057 µg/mL
O=C(O)c1cn(-c2nccs2)c2nc(-c3ccccc3)ccc2c1=O,IC50,[1],6.33 µg/mL
COc1cccc2c1C(=O)c1c(O)c3c(c(O)c1C2=O)C[C@@](O)(C(=O)CO)C[C@@H]3O[C@H]1C[C@H](N)[C@H](O)[C@H](C)O1 [DOXORUBICIN],T/C,[3],173%
same,T/C,[6],293%
same,T/C,[7],235%
same,T/C,[8],228%
CC1CC(N)CN1c1ccc2c(=O)c(C(=O)O)cn(-c3nccs3)c2n1.Cl (stereo not given),IC50,[1],0.11 µg/mL
CNC1CCN(c2ccc3c(=O)c(C(=O)O)cn(-c4nccs4)c3n2)C1.Cl (stereo not given),solubility,[2],8 µg/mL
same,T/C,[9],>375%
same,T/C,[5],300%
same,IC50,[1],0.01 µg/mL
same,T/C,[7],200%
Cl.O=C(O)c1cn(-c2nccs2)c2nc(N3CCOCC3)ccc2c1=O,IC50,[1],0.12 µg/mL
CN[C@H]1CN(c2ccc3c(=O)c(C(=O)O)cn(-c4nccs4)c3n2)C[C@@H]1C.Cl,solubility,[2],6.2 µg/mL
same,T/C,[9],75%
same,T/C,[5],288%
same,IC50,[1],0.012 µg/mL
same,T/C,[7],188%
CN[C@H]1CN(c2ccc3c(=O)c(C(=O)O)cn(-c4nccs4)c3n2)C[C@@H]1OC.Cl [listing 2 of 2 here],solubility,[2],20100 µg/mL
same,T/C,[9],>375%
same,T/C,[3],150%
same,T/C,[4],300%
same,T/C,[5],250%
same,IC50,[1],0.01 µg/mL
same,T/C,[6],225%
same,T/C,[7],200%
CC1(N)CCN(c2ccc3c(=O)c(C(=O)O)cn(-c4nccs4)c3n2)C1.Cl (stereo not given),solubility,[2],3.8 µg/mL
same,T/C,[9],138%
same,T/C,[5],213%
same,IC50,[1],0.019 µg/mL
same,T/C,[7],150%
CNC1CN(c2ccc3c(=O)c(C(=O)O)cn(-c4nccs4)c3n2)C1.Cl,IC50,[1],0.024 µg/mL
CNC1(C)CCN(c2ccc3c(=O)c(C(=O)O)cn(-c4nccs4)c3n2)C1.Cl (stereo not given),solubility,[2],7.2 µg/mL
same,T/C,[9],113%
same,T/C,[5],225%
same,IC50,[1],0.018 µg/mL
same,T/C,[7],163%
